In assay [1] the target is T1, Protein cereblon/Cyclin-dependent kinase 2 (Homo sapiens) (UniProt P24941+Q96SW2). Nature of the assay: Protac activity at CRBN/CDK2 in AR-negative human PC3 cells assessed as induction of CDK2 protein degradation at 1 uM after 12 hrs by Western blot analysis. Type of assay: cell-based. As to conditions: PC-3. In outline:
(§1)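 PC-3 cells (5 × 10^5 per well) treated 12 h at single concentrations (50 nM, 500 nM, 1, 5 or 30 µM). RIPA lysates (50 µg) run on 10% SDS-PAGE and immunoblotted for CDK2, CDK5, CDK9 with β-tubulin loading control, then detected by chemiluminescence. Band intensities quantified densitometrically.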
A general note: Immunoblotting shows a protein as a band on a membrane.

For assay [2], the target named is T2, Protein cereblon/Cyclin-dependent kinase 2/Cyclin-dependent kinase 9 (Homo sapiens, UniProt P24941+P50750+Q96SW2). The assay is described as follows: Protac activity at CRBN/CDK2/CDK9 in AR-negative human PC3 cells assessed as induction of CDK2 protein degradation at 5 uM after 12 hrs by Western blot analysis. As to conditions: PC-3. Type of assay: cell-based. In short, it runs like this:
as §1

Assay [3] concerns the target T2, Protein cereblon/Cyclin-dependent kinase 2/Cyclin-dependent kinase 9. Nature of the assay: Protac activity at CRBN/CDK2/CDK9 in AR-negative human PC3 cells assessed as induction of CDK9 protein degradation at 5 uM after 12 hrs by Western blot analysis. Type of assay: cell-based. To be noted: PC-3. In outline:
as §1

In assay [4] the target is T3, Protein cereblon/Cyclin-dependent kinase 9 (Homo sapiens) (UniProt P50750+Q96SW2). Nature of the assay: Protac activity at CRBN/CDK9 in AR-negative human PC3 cells assessed as induction of CDK9 protein degradation at 1 uM after 12 hrs by Western blot analysis. The format is cell-based. As to conditions: PC-3. In outline: (§2)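 PC-3 cells (DMEM/F12 1:1, 10% FBS, 1% pen/strep, 37 °C, 5% CO2) plated at 5 × 10^5 per well, exposed to compound for 12 h. RIPA lysates with protease inhibitors; 50 µg total protein run on 10% SDS-PAGE, transferred to PVDF, blocked in 5% milk/TBS-T. Probed with anti-CDK9 (1/1000), β-tubulin loading control, HRP secondary, chemiluminescence; bands scored as degradation detected or not.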

Assay [5] concerns the target Protein cereblon/Cyclin-dependent kinase 5 (Homo sapiens) (UniProt Q00535+Q96SW2). The assay is described as follows: Protac activity at CRBN/CDK5 in AR-negative human PC3 cells assessed as induction of CDK5 protein degradation at 1 uM after 12 hrs by Western blot analysis. The format is cell-based. To be noted: PC-3. In outline: as §1
Assay [6] addresses T2, Protein cereblon/Cyclin-dependent kinase 2/Cyclin-dependent kinase 9. The assay is described as follows: Protac activity at CRBN/CDK2/CDK9 in AR-negative human PC3 cells assessed as induction of CDK9 protein degradation at 30 uM after 12 hrs by Western blot analysis. Type of assay: cell-based. As to conditions: PC-3. In short, it runs like this: as §1
In assay [7] the target is T3, Protein cereblon/Cyclin-dependent kinase 9 (Homo sapiens). The assay is described as follows: Protac activity at CRBN/CDK9 in AR-negative human PC3 cells assessed as induction of CDK9 protein degradation at 30 uM after 12 hrs by Western blot analysis. As to conditions: PC-3. Type of assay: cell-based. In short, it runs like this:
as §2

Assay [8] relates to PC-3. Nature of the assay: Antiproliferative activity against AR-negative human PC3 cells assessed as reduction in cell viability after 5 days by CCK8 assay. As to conditions: PC-3, 120 h. Type of assay: functional, cell-based. In short, it runs like this: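 Cells seeded at 3 × 10^3 per well for 24 h, then dosed in 10-point, 3-fold serial dilution from 10 µM. CCK-8 added after 5 days, 4 h at 37 °C, absorbance at 450 nm. IC50 averaged from three separate determinations (at least two independent runs, duplicate wells). PC-3 grown in DMEM/F12 (1:1), LO2 in RPMI 1640, both with 10% FBS.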
For orientation: Formazan colour is commonly taken as a measure of viable cells.

The target of assay [9] is T1, Protein cereblon/Cyclin-dependent kinase 2 (Homo sapiens). Nature of the assay: Protac activity at CRBN/CDK2 in AR-negative human PC3 cells assessed as CDK2 degradation at 1 uM preincubated with pomalidomide for 2 hrs and measured after 8 hrs by Western blot analysis. Type of assay: cell-based. To be noted: PC-3. In outline: (§3)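 PC-3 cells pretreated 2 h with 10 µM DMSO, AT-7519, pomalidomide or MG-132, then degrader at 1 µM for 8 h. CDK2 immunoblotted against β-tubulin loading control, with 50 µg protein per lane on 10% SDS-PAGE and ECL detection.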

For assay [10] the target is unchanged. The assay is described as follows: Protac activity at CRBN/CDK2 in AR-negative human PC3 cells assessed as CDK2 degradation at 1 uM preincubated with proteasome inhibitor MG132 for 2 hrs and measured after 8 hrs by Western blot analysis. The format is cell-based. As to conditions: PC-3. In short, it runs like this: as §3
Assay [11] concerns the target T3, Protein cereblon/Cyclin-dependent kinase 9 (Homo sapiens). Nature of the assay: Protac activity at CRBN/CDK9 in AR-negative human PC3 cells assessed as induction of CDK9 protein degradation at 5 uM after 12 hrs by Western blot analysis. The format is cell-based. To be noted: PC-3. In outline: as §2
The target in assay [12] is T1, Protein cereblon/Cyclin-dependent kinase 2 (Homo sapiens). Nature of the assay: Protac activity at CRBN/CDK2 in AR-negative human PC3 cells assessed as CDK2 degradation at 1 uM preincubated with AT-7519 for 2 hrs and measured after 8 hrs by Western blot analysis. To be noted: PC-3.
Assay [13] has as its system PC-3. The assay is described as follows: Induction of cell cycle arrest in human PC3 cells assessed as accumulation at G0/G1 phase at 3 uM after 48 hrs by propidium iodide staining based flow cytometry (reference value: 59.80%). The format is functional.
Assay [14] has as its system PC-3. Nature of the assay: Induction of cell cycle arrest in human PC3 cells assessed as accumulation at S phase at 3 uM after 48 hrs by propidium iodide staining based flow cytometry (reference value: 17.96%). Type of assay: functional.
In assay [15] the test system is PC-3. The assay is described as follows: Induction of cell cycle arrest in human PC3 cells assessed as accumulation at G2/M phase at 3 uM after 48 hrs by propidium iodide staining based flow cytometry (reference value: 22.24%). Type of assay: functional. A general note: In flow cytometry, cells or beads pass a laser one at a time.
Assay [16] addresses T1, Protein cereblon/Cyclin-dependent kinase 2 (Homo sapiens). The assay is described as follows: Protac activity at CRBN/CDK2 in AR-negative human PC3 cells assessed as induction of CDK2 protein degradation at 30 uM after 12 hrs by Western blot analysis. Type of assay: cell-based. To be noted: PC-3. In outline:
as §1

Assay [17] has the same target. The assay is described as follows: Protac activity at CRBN/CDK2 in AR-negative human PC3 cells assessed as induction of CDK2 protein degradation at 50 nM after 12 hrs by Western blot analysis. The format is cell-based. To be noted: PC-3. In short, it runs like this:
as §1

The target in assay [18] is T3, Protein cereblon/Cyclin-dependent kinase 9 (Homo sapiens). The assay is described as follows: Protac activity at CRBN/CDK9 in AR-negative human PC3 cells assessed as induction of CDK9 protein degradation at 50 nM after 12 hrs by Western blot analysis. Type of assay: cell-based. To be noted: PC-3. In outline: as §2
In assay [19] the target is T2, Protein cereblon/Cyclin-dependent kinase 2/Cyclin-dependent kinase 9. The assay is described as follows: Protac activity at CRBN/CDK2/CDK9 in AR-negative human PC3 cells assessed as CDK2 degradation at 10 to 10^4 nM after 12 hrs by Western blot analysis. Type of assay: cell-based. As to conditions: PC-3.
Assay [20] shares this target. Nature of the assay: Protac activity at CRBN/CDK2/CDK9 in AR-negative human PC3 cells assessed as CDK9 degradation at 10 to 10^4 nM after 12 hrs by Western blot analysis. The format is cell-based. As to conditions: PC-3.
Assay [21] has the same target. Nature of the assay: Protac activity at CRBN/CDK2/CDK9 in AR-negative human PC3 cells assessed as CDK2 degradation at 10^-1 to 10^3 nM after 12 hrs by Western blot analysis. The format is cell-based. As to conditions: PC-3.
The target is the same in assay [22]. The assay is described as follows: Protac activity at CRBN/CDK2/CDK9 in AR-negative human PC3 cells assessed as CDK9 degradation at 10^-1 to 10^3 nM after 12 hrs by Western blot analysis. As to conditions: PC-3. The format is cell-based.

Molecules are shown by their SMILES. Calls of active or inactive are those of the source. No cut-off for these calls is given here.

As a reminder, the IC50 is the concentration that inhibits the measured activity by half.

T3 sequence (P50750 whole entry, looked up): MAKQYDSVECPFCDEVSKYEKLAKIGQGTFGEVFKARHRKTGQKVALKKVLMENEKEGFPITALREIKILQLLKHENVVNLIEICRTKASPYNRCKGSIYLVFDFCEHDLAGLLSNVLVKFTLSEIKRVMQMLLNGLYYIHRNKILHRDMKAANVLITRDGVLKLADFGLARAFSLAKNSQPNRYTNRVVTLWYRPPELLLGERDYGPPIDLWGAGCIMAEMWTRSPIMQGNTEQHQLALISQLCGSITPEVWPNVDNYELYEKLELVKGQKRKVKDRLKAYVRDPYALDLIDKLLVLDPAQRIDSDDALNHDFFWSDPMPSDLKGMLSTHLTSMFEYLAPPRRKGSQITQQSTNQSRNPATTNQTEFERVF
T3 sequence (Q96SW2 whole entry, looked up): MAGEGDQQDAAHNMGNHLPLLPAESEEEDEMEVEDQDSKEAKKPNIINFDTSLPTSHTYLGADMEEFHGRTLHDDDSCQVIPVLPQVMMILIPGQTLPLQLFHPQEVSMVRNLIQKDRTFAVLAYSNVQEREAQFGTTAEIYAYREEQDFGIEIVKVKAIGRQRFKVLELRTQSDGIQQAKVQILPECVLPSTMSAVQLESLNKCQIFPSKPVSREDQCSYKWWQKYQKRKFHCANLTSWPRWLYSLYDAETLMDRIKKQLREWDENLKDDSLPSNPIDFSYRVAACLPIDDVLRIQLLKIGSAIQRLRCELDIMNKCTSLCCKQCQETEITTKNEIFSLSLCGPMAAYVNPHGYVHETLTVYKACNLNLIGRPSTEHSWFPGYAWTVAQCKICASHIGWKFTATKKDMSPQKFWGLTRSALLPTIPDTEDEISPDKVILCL
Sequence of Protein cereblon/Cyclin-dependent kinase 5 (Homo sapiens) (Q00535 whole entry, looked up): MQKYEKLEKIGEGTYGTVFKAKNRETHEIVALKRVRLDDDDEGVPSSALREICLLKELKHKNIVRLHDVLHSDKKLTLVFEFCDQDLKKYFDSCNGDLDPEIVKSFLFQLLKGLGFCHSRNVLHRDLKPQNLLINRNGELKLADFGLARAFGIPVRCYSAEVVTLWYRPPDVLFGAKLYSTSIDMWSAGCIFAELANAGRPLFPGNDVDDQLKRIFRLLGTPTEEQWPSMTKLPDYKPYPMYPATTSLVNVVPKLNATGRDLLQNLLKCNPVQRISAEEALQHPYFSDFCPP
Sequence of Protein cereblon/Cyclin-dependent kinase 5 (Homo sapiens) (Q96SW2 whole entry, looked up): as the sequence (Q96SW2 whole entry, looked up) above

As to `O=C(COc1cccc2c1C(=O)N(C1CCC(=O)NC1=O)C2=O)NCCCCCC(=O)N1CCC(NC(=O)c2n[nH]cc2NC(=O)c2c(Cl)cccc2Cl)CC1` (stereo unspecified), the result in [1], in assay [2], in assay [3] and in [6] was Active. Further, the result in assay [4] and in assay [5] was inactive.

Consider `O=C(COc1cccc2c1C(=O)N(C1CCC(=O)NC1=O)C2=O)NCCOCCOCC(=O)N1CCC(NC(=O)c2n[nH]cc2NC(=O)c2c(Cl)cccc2Cl)CC1` (stereo unspecified), for which the outcome in assay [1], in assay [7] and in assay [11] was Active. Also, the outcome in assay [4], in [9], in [10], in assay [5] and in [12] was inactive. Moreover, the IC50 in assay [8] amounted to 840 nM.

Consider `CN1CCN(Cc2ccc(NC(=O)c3n[nH]cc3Nc3ncnc4[nH]ccc34)cc2)CC1`, for which, in [8], the IC50 turned out to be 690 nM. The Activity came to 45.58% in assay [13], 16.52% in [14] and 37.9% in assay [15].

For the compound `O=C(CCC(=O)N1CCN(Cc2ccc(NC(=O)c3n[nH]cc3Nc3ncnc4[nH]ccc34)cc2)CC1)NCCCCNc1cccc2c1C(=O)N(C1CCC(=O)NC1=O)C2=O` (stereo unspecified), the outcome in assay [1] and in assay [16] was inactive. For the same compound, the outcome in [7], in [17] and in assay [18] was Active. For the same compound, the 50% inhibitory concentration (IC50) in assay [8] is 1380 nM.

In the case of `CN1C(=O)CCC(N2C(=O)c3cccc(NCCNC(=O)CCC(=O)N4CCN(Cc5ccc(NC(=O)c6n[nH]cc6Nc6ncnc7[nH]ccc67)cc5)CC4)c3C2=O)C1=O` (stereo unspecified), the result in [19] and in [20] was inactive.

Regarding `O=C(CCC(=O)N1CCN(Cc2ccc(NC(=O)c3n[nH]cc3Nc3ncnc4[nH]ccc34)cc2)CC1)NCCNc1ccc2c(c1)C(=O)N(C1CCC(=O)NC1=O)C2=O` (stereo unspecified), the result in assay [21] and in assay [22] was Active.

`O=C(CCC(=O)N1CCN(Cc2ccc(NC(=O)c3n[nH]cc3Nc3ncnc4[nH]ccc34)cc2)CC1)NCCNc1cccc2c1CN(C1CCC(=O)NC1=O)C2=O` (stereo unspecified): the outcome in [21] and in assay [22] was Active.

Values taken from ChEMBL document CHEMBL4602651, “Development of selective mono or dual PROTAC degrader probe of CDK isoforms” (Eur J Med Chem, 2020).
